For assay [1], the target named is T1, Endothelin receptor type B (Sus scrofa, UniProt P35463).
T1 sequence (P35463 whole entry): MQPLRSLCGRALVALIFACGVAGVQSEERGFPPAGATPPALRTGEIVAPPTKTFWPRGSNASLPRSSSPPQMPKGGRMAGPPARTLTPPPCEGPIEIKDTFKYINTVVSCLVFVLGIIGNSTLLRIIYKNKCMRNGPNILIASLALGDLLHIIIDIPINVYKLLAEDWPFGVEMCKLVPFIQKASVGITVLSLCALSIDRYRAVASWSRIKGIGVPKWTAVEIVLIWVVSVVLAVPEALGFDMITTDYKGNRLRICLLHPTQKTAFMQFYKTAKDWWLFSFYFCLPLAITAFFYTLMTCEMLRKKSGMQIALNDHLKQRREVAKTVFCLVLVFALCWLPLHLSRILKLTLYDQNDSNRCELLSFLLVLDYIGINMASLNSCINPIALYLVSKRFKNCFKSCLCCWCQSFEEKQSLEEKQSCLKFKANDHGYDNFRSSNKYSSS
Description: Binding affinity to endothelin B receptor measured by inhibition of [125I]ET-3 binding recombinant pig ET-B receptor expressed in COS-7 cells. The class given is cell-based. The method in brief: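 COS cells transfected with porcine ETB cDNA, in Hank's solution with 20 mM HEPES and protease inhibitors. Stopped by filtration on GF/C filters presoaked in 1% polyethylenimine, washed with 50 mM Tris-HCl pH 7.4, then counted. Nonspecific binding taken with 0.1 μM ET-3.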

Assay [2] is described as follows: Ratio of inhibitory concentrations at ET-B receptor relative to that of ET-A receptor.
Assay [3] concerns the target T2, Endothelin-1 receptor (Rattus norvegicus, UniProt P26684).
T2 sequence (P26684 whole entry): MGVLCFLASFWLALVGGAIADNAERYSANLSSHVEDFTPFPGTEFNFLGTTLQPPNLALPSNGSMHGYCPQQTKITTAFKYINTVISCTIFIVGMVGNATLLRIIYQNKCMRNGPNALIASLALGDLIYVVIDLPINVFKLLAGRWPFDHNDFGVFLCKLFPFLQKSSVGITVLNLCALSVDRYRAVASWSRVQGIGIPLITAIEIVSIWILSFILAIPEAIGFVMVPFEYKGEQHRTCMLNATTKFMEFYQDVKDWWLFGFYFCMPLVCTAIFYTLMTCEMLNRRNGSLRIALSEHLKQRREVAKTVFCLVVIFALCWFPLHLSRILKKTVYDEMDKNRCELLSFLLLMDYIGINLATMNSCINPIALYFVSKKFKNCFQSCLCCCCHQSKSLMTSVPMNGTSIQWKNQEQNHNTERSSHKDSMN
Description: Binding affinity for endothelin A receptor by inhibition of [125I]ET1 binding in rat aorta smooth muscle cells. The class given is tissue-based.

The target in assay [4] is T3, Endothelin receptor type B (Homo sapiens, UniProt P24530).
T3 sequence (P24530 whole entry): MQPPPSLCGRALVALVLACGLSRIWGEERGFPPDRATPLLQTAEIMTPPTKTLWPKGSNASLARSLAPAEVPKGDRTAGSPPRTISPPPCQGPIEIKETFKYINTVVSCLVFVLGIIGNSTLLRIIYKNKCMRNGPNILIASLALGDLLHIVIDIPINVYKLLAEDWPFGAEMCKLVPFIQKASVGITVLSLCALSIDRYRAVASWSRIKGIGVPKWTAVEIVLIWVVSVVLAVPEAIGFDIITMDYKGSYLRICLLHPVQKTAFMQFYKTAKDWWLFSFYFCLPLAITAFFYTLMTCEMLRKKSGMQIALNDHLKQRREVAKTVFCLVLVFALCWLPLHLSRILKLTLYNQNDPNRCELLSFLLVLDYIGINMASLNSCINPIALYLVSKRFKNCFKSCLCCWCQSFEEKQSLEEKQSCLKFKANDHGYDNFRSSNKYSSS
Description: Binding affinity at human Endothelin B receptor. The method in brief: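 Membranes from CHO cells expressing human ETB receptor were incubated with [125I]ET-3 (25 pM as added) and the test compound at various concentrations for 60 min at 37 °C. Buffer was HEPES (20 mM)-buffered Hank's solution with protease inhibitors. Samples were filtered on PEI-presoaked glass-fibre filters, washed with 50 mM Tris-HCl pH 7.4 and counted. Nonspecific binding was taken with 0.1 µM ET-3.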

Assay [5] addresses T4, Endothelin-1 receptor (Homo sapiens, UniProt P25101).
T4 sequence (P25101 whole entry): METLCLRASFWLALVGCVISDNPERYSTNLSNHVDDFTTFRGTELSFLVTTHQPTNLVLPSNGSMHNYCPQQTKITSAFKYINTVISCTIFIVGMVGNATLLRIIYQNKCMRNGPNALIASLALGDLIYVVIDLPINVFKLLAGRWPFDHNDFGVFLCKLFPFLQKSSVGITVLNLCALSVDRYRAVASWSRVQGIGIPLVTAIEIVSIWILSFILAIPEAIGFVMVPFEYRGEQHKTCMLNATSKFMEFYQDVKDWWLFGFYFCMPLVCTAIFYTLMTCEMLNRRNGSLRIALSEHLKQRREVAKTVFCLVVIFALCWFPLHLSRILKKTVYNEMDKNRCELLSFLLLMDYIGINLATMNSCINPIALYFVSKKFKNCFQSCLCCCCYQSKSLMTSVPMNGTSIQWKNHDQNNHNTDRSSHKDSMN
Nature of the assay: Binding affinity at human Endothelin A receptor. The method in brief:
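Membranes from CHO cells expressing human ETA receptor were incubated with [125I]ET-1 and the test compound at various concentrations for 60 min at 37 °C. Buffer was Hank's solution with 20 mM HEPES and protease inhibitors. Bound ligand was collected on PEI-presoaked glass-fibre filters and washed with 50 mM Tris-HCl pH 7.4, then counted.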

From ChEMBL document CHEMBL1135409, “Structure-activity relationships of a novel class of endothelin-A receptor antagonists and discovery of potent and selective receptor antagonist, 2-(benzo[1,3]dioxol-5-yl)-6-isopropyloxy-4-(4-methoxyphenyl)-2H-chromene-3-carboxylic acid (S-1255). 1. Study on structure-activity relationships and …” (J Med Chem, 2002) come the findings set out here.

Consider `COc1ccc(C2=C(C(=O)O)C(c3ccc4c(c3)OCO4)Oc3ccccc32)cc1` (stereo not given), for which the IC50 (in general, the concentration that inhibits the measured activity by half) in assay [1] came to 1400 nM; in assay [3] it was 86 nM. Further, in assay [2], the Ratio was 16.
In the same order, the values of `CCCCOc1ccc2c(c1)C(c1ccc(OC)cc1)=C(C(=O)O)C(c1ccc3c(c1)OCO3)O2` (stereo not given) are 130 nM, 17 nM and 7.6.
In the same order, the values of `COC1=C(C(=O)O)[C@@H](c2ccc3c(c2)OCO3)Oc2ccc(OC(C)C)cc21` are 3500 nM, 5.2 nM and 670.
On to `CCCOc1ccc2c(c1)C(c1ccc(OC)cc1)=C(C(=O)O)C(c1ccc3c(c1)OCO3)O2` (stereo not given), for which the IC50 in assay [1] came out at 220 nM; in assay [3], 4.4 nM. The Ratio in assay [2] was 50.
Taken in the same sequence, the figures for `CCCCOC1=C(C(=O)O)C(c2ccc3c(c2)OCO3)Oc2ccccc21` (stereo not given) were 4900 nM, 66 nM and 74.
Consider `CCCCOC1=C(C(=O)O)C(c2ccc3c(c2)OCO3)Oc2ccc(OC(C)C)cc21` (stereo not given), for which the Ratio in assay [2] worked out at 1900.
Take `COc1ccc(C2=C(C(=O)O)C(c3ccc4c(c3)OCO4)Oc3ccc(OC(C)CO)cc32)cc1` (stereo not given): the IC50 in assay [1] worked out at 170 nM; in assay [3], 2.8 nM. For the same compound, the Ratio in assay [2] is 61.
`CC(C)Oc1ccc2c(c1)C=C(C(=O)O)[C@@H](c1ccc3c(c1)OCO3)O2`: the IC50 is 52000 nM in assay [1] and 240 nM in assay [3]. The Ratio in assay [2] was determined as 220.
Taken in the same sequence, the figures for `COc1ccc(C2=C(C(=O)O)C(c3ccc4c(c3)OCO4)Oc3ccc(OC)cc32)cc1` (stereo not given) were 540 nM, 74 nM and 7.3.
In the same order, the values of `CCCOc1ccc2c(c1)OC(c1ccc3c(c1)OCO3)C(C(=O)O)=C2c1ccc(OC)cc1` (stereo not given) are 2300 nM, 970 nM and 2.4.
Regarding `CCCCOC1=C(C(=O)O)C(c2ccc3c(c2)OCO3)Oc2ccc(OCCCC)cc21` (stereo not given), the IC50 turned out to be 470 nM in assay [1] and 3 nM in assay [3]. Besides, the Ratio in assay [2] came out at 160.
Turning to `CCCCC1=C(C(=O)O)C(c2ccc3c(c2)OCO3)Oc2ccc(OC(C)C)cc21` (stereo not given), the Ratio in assay [2] turned out to be 840.
For the compound `CCCCOC1=C(C(=O)O)C(c2ccc3c(c2)OCO3)Oc2ccc(OCC)cc21` (stereo not given), the IC50 came out at 1600 nM in assay [1] and 4.2 nM in assay [3]. For the same compound, the Ratio in assay [2] was determined as 380.
As to `CCCOc1cccc2c1C(c1ccc(OC)cc1)=C(C(=O)O)C(c1ccc3c(c1)OCO3)O2` (stereo not given), the values for the IC50 in assay [1] and in assay [3] were 1800 nM and 1200 nM, respectively. Also, the Ratio in assay [2] is 1.5.
In the same order, the values of `CCCCOC1=C(C(=O)O)C(c2ccc3c(c2)OCO3)Oc2ccc(OC)cc21` (stereo not given) are 2300 nM, 250 nM and 9.2.
Taken in the same sequence, the figures for `CCOc1ccc2c(c1)C(c1ccc(OC)cc1)=C(C(=O)O)C(c1ccc3c(c1)OCO3)O2` (stereo not given) were 400 nM, 3.8 nM and 110.
In the case of `COc1ccc(C2=C(C(=O)O)[C@@H](c3ccc4c(c3)OCO4)Oc3ccc(OC(C)C)cc32)cc1`, the IC50 is 120 nM in assay [1], 200 nM in assay [4], 0.19 nM in assay [3] and 0.45 nM in assay [5].
Consider `COc1ccc(C2=C(C(=O)O)C(c3ccc4c(c3)OCO4)Oc3ccc(C(C)C)cc32)cc1` (stereo not given), for which the IC50 in assay [1] came out at 190 nM; in assay [3] it was 110 nM. Also, in assay [2], the Ratio came to 1.7.
In the case of `CC(C)Oc1ccc2c(c1)C=C(C(=O)O)[C@H](c1ccc3c(c1)OCO3)O2`, the IC50 in assay [1] was more than 100000 nM. Further, in assay [2], the Ratio was more than 60.
Consider `CC(C)Oc1ccc2c(c1)C=C(C(=O)O)C(c1ccc3c(c1)OCO3)O2` (stereo not given), for which the IC50 is 52000 nM in assay [1] and 330 nM in assay [3]. For the same compound, in assay [2], the Ratio was 160.
As for `CCCCOC1=C(C(=O)O)C(c2ccc3c(c2)OCO3)Oc2ccc(OCCC)cc21` (stereo not given), the IC50 in assay [1] turned out to be 520 nM; in assay [3], 2 nM. Further, the Ratio in assay [2] is 260.
In the same order, the values of `COC1=C(C(=O)O)C(c2ccc3c(c2)OCO3)Oc2ccc(OC(C)C)cc21` (stereo not given) are 6400 nM, 9.1 nM and 700.
On to `COc1ccc(C2=C(C(=O)O)C(c3ccc4c(c3)OCO4)Oc3ccc(OCc4ccccc4)cc32)cc1` (stereo not given), for which the IC50 in assay [1] turned out to be 790 nM; in assay [3] it was 62 nM. For the same compound, the Ratio in assay [2] is 13.
As for `CCCCOc1ccc2c(c1)C(c1ccc3c(c1)OCO3)=C(C(=O)O)C(c1cccc(OC)c1)O2` (stereo not given), the IC50 in assay [1] was found to be 160 nM; in assay [3] it was 350 nM.
As for `CCCCC1=C(C(=O)O)[C@@H](c2ccc3c(c2)OCO3)Oc2ccc(OC(C)C)cc21`, the IC50 in assay [1] was 400 nM; in assay [3], 0.42 nM. For the same compound, the Ratio in assay [2] turned out to be 950.
